Laboratory results from ChEMBL document CHEMBL3612034, “Synthesis of bicoumarin thiophosphate derivatives as steroid sulfatase inhibitors” (Eur J Med Chem, 2015).
Active and inactive are the calls of the source. The rule behind the calls is not given here.

What was measured:
Steryl-sulfatase [1] = target: T1, Steryl-sulfatase (Homo sapiens, UniProt P08842); assay: Inhibition of human placenta STS using NPS as substrate after 15 mins by microplate reader analysis
T1 sequence (P08842 whole entry): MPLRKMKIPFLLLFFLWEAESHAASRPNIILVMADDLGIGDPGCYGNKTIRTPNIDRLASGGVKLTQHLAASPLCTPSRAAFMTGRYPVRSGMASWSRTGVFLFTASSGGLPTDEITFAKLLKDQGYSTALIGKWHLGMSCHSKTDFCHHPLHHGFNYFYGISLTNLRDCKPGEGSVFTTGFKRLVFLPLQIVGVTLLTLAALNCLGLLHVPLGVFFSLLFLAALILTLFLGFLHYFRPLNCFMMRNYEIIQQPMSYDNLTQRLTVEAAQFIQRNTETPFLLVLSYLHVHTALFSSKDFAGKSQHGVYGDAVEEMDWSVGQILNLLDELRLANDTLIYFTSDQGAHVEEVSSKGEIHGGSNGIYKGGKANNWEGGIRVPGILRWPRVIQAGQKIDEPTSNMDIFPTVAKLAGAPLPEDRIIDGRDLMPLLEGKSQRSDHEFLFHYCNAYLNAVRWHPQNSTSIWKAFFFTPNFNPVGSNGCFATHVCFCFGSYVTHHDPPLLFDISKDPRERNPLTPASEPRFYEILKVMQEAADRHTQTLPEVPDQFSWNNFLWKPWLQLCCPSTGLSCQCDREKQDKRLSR
Procedure, shortened: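 Enzyme: STS extracted from human placenta and purified by multi-step chromatography. Each reaction held 20 mM Tris-HCl pH 7.4, 3 mM p-nitrophenyl sulfate (NPS), 5 U enzyme and graded inhibitor concentrations, and ran 15 min at 37 °C. Stopped with 1 M NaOH; released p-nitrophenol read at 405 nm. IC50 fitted from triplicate measurements.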

Steryl-sulfatase [2] = target: T1, Steryl-sulfatase; assay: Inhibition of human placenta STS
Procedure, shortened: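 Human placental STS purified to homogeneity by multi-step chromatography. Each reaction used 5 U enzyme, 20 mM Tris-HCl pH 7.4, 3 mM p-nitrophenyl sulfate (NPS) and a range of inhibitor concentrations, for 15 min at 37 °C. NaOH stopped the reaction, and released p-nitrophenol was read at 405 nm. IC50 came from the dose-response curve, run in triplicate.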

[3] = target: T2, Steryl-sulfatase (Homo sapiens) (UniProt P08842); assay: Irreversible inhibition of human placenta STS at 100 uM preincubated for 30 mins in standard condition followed by exchange of reaction environment
T2 sequence (whole entry): T1 sequence (P08842 whole entry)
Procedure, shortened: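 Purified human placental STS was run under standard assay conditions (Tris-HCl pH 7.4, NPS substrate, 37 °C) with inhibitor present. Restored enzyme activity was then measured the same way, by p-nitrophenol absorbance at 405 nm after an NaOH stop. Basal and restored activities were compared to tell reversible from irreversible inhibition.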

[4] = target: T2, Steryl-sulfatase (Homo sapiens); assay: Reversible inhibition of human placenta STS at 100 uM preincubated for 30 mins in standard condition followed by exchange of reaction environment
Procedure, shortened: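 Reversibility test: the standard placental STS/NPS assay (Tris-HCl pH 7.4, 37 °C) was run with compound at a single fixed concentration. Enzyme activity was then measured again after restoration by the same p-nitrophenol absorbance read-out at 405 nm. Basal and restored activities were compared.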

Steryl-sulfatase [5] = target: T1, Steryl-sulfatase; assay: Inhibition of recombinant human STS transfected in CHO cells using MUS as substrate after 30 mins by fluorescence assay; format: cell-based

SMILES | IC50 (Steryl-sulfatase [1]) | further results
O=c1oc2cc(OP(O)(=S)Oc3ccc4c5c(c(=O)oc4c3)CCCCC5)ccc2c2c1CCCCC2 | 5.51 µM | 
NS(=O)(=O)Oc1ccc2c(c1)OC(O)C1=C2CCCCC1 (configuration not stated) |  | IC50 (Steryl-sulfatase [2]): 0.008 µM
O=c1oc2cc(OP(O)(=S)Oc3ccc4c5c(c(=O)oc4c3)CCC5)ccc2c2c1CCC2 | 26.9 µM | 
NP(=S)(Oc1ccc2c3c(c(=O)oc2c1)CCCC3)Oc1ccc2c3c(c(=O)oc2c1)CCCC3 | 110 µM | 
COP(=S)(Oc1ccc2c3c(c(=O)oc2c1)CCCC3)Oc1ccc2c3c(c(=O)oc2c1)CCCC3 | 14.8 µM | 
COP(=S)(Oc1ccc2c3c(c(=O)oc2c1)CCCCC3)Oc1ccc2c3c(c(=O)oc2c1)CCCCC3 | 6.77 µM | inhibition [3]: Active
NP(=S)(Oc1ccc2c3c(c(=O)oc2c1)CCC3)Oc1ccc2c3c(c(=O)oc2c1)CCC3 | 74.3 µM | 
COP(=S)(Oc1ccc2c3c(c(=O)oc2c1)CCC3)Oc1ccc2c3c(c(=O)oc2c1)CCC3 | 75 µM | 
NP(=S)(Oc1ccc2c3c(c(=O)oc2c1)CCCCC3)Oc1ccc2c3c(c(=O)oc2c1)CCCCC3 | 88.8 µM | 
O=c1oc2cc(OP(O)(=S)Oc3ccc4c5c(c(=O)oc4c3)CCCC5)ccc2c2c1CCCC2 | 0.86 µM | inhibition [4]: Active
O=c1oc2cc(OP(=S)(Cl)Oc3ccc4c5c(c(=O)oc4c3)CCCC5)ccc2c2c1CCCC2 | 7.76 µM | inhibition [3]: Active
O=c1oc2cc(OP(=S)(Cl)Oc3ccc4c5c(c(=O)oc4c3)CCCCC5)ccc2c2c1CCCCC2 | 7.04 µM | 
O=c1oc2cc(OP(=S)(Cl)Oc3ccc4c5c(c(=O)oc4c3)CCC5)ccc2c2c1CCC2 | 33.8 µM | 
CC(C)N(C(=O)C1=CC[C@H]2[C@@H]3CCc4cc(OS(N)(=O)=O)ccc4[C@H]3CC[C@]12C)C(C)C |  | IC50 (Steryl-sulfatase [5]): 0.004 µM
